Screening data deposited in PubChem BioAssay by Johns Hopkins Ion Channel Center.
Hits are enriched below; roughly 3% of the tested compounds scored in any of these assays.
TRPC6 inhibitor: inhibitors of mouse TRPC6 channel; Q61143; HEK293-TRPC6, membrane potential dye, ACh-evoked depolarization; active compounds read low; B-score at 10 µM; hit rate 1.1% among 310,000;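 active means B-score under library mean minus 3 SD, initial fluorescence not abnormally high, positive integrated signal ratio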;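 further: B-score derived from integrated fluorescence ratio over the kinetic read; more negative B-score means stronger inhibition of depolarization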
TRPC6 activator: activates the mouse TRPC6 cation channel | hit rate 0.13% among 310,000 | AID 2550 | HEK293-TRPC6 membrane potential dye fluorescence; active compounds read high | B-score at 10 µM;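 active means B-score of the integrated fluorescence ratio above library mean plus 3 SD, and starting fluorescence ratio within library mean plus 5 SD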;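 further: higher score means more depolarization so channel activation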
TRPC4 agonist: TRPC4 (mouse) channel activation; hit rate 0.49% among 310,000; B-score at 10 µM; HEK293 TRPC4beta/mu-opioid, Fluo4 calcium fluorescence; active compounds read high; Q9QUQ5; AID 2237;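 active means B-score above 5 SD of library B-scores, and initial fluorescence ratio not above library mean plus 5 SD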;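 further: positive B-score marks a calcium rise read as TRPC4 activation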
Target sequence (Q9QUQ5 whole entry, looked up): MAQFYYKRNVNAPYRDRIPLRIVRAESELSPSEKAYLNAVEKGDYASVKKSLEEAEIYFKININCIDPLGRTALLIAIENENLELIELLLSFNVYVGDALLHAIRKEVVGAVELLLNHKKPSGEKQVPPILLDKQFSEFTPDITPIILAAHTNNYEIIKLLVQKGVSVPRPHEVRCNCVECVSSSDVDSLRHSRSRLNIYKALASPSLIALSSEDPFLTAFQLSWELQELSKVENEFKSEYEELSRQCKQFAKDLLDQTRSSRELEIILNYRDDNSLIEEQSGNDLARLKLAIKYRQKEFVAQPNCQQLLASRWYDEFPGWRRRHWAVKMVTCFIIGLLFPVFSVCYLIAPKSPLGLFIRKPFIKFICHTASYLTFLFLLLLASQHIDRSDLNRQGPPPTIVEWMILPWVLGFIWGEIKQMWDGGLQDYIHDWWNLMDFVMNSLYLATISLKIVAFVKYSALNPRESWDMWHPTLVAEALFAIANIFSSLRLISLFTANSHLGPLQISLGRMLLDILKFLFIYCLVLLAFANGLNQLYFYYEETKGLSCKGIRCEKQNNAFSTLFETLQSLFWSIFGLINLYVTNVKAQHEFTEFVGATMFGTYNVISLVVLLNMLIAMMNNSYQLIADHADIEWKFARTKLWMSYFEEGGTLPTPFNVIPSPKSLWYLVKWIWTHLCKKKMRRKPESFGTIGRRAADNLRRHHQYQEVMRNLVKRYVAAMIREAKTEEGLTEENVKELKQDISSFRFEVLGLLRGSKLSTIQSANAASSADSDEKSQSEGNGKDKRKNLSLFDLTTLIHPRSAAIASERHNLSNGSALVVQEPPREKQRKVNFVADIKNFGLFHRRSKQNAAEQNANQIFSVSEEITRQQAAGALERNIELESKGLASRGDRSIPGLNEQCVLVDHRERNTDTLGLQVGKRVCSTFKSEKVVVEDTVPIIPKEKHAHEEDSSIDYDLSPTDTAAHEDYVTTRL
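system = HEK293 cells stably co-expressing mouse TRPC4beta and mu-opioid receptor | schedule = Fluo4 dye loading 45 min at room temperature, 110 s recording | measure = B-scored integrated calcium fluorescence ratio | signal = Fluo4 calcium-sensitive dye fluorescence, kinetic, 1 Hz baseline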
Kir21 block: Kir2.1 (mouse) channel inhibition; HEK293-Kir2.1, FluxOR thallium flux fluorescence; active compounds read low; B-score at 10 µM; hit rate 0.85% among 310,000; AID 1672;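 active means fluorescence ratio B-score at or below minus 3 SD of library scores, with starting-brightness B-score within 2 SD, cut at about -4.2 in these data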;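 further: channel flux triggered by added potassium and thallium sulfate stimulus; B-score of peak minus minimum fluorescence over baseline after thallium stimulus; more negative B-score means stronger Kir2.1 block with less thallium influx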
TRPC4 potent: allosterically enhances the mouse TRPC4 cation channel. B-score at 10 µM. HEK293 TRPC4beta/mu-opioid, DAMGO EC20, Fluo-4 Ca2+ flux; active compounds read high. hit rate 0.42% among 310,000. Q9QUQ5. AID 2227;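 active means B-score of calcium response area above 5 SD of library B-scores, with initial fluorescence ratio within 5 SD of library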;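 further: B-score of integrated fluorescence ratio over time as area under calcium response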
TRPC4 inh: blocks the mouse TRPC4 cation channel; Q9QUQ5; hit rate 0.39% among 300,000; HEK293 TRPC4beta/mu-opioid, DAMGO-evoked Fluo4 calcium flux; active compounds read low; B-score at 10 µM;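 active means B-score over 3 SD under the library average, no early fluorescence shift, positive overall ratio signal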
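Test system – stable TRPC4beta/mu-opioid receptor HEK293 cells · Probe or stimulus – DAMGO, a submaximal dose followed by a maximal one · Dosing – one concentration per compound · Signal – Fluo4 calcium fluorescence by kinetic imaging, 5 s 1 Hz baseline · Evaluation – per-well B score of integrated baseline-normalized Fluo4 ratio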
TRPC4 spec 2: second selectivity test of TRPC6 inhibitors: effect on mouse TRPC4. AID 2776. inhibition, % at 10 µM. hit rate 42% among 920. HEK293 TRPC4/MOR, membrane potential dye fluorescence; channel activated by saturating DAMGO dose. shares compounds with TRPC6 inhibitor;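 active means compounds whose fluorescence signal differed from control wells by over 3 SD, either direction, in both duplicate plates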
TRPC4 spec: tests whether TRPC6 inhibitors also affect mouse TRPC4; shares compounds with TRPC6 inhibitor; HEK293 TRPC4/mu-opioid, membrane potential fluorescence; activity change, negative = inhibition, % at 10 µM; hit rate 61% among 920; AID 2777;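 active means rise or fall in signal beyond 3 SD of buffer-only wells in both replicate plates, either sign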;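 further: integrated kinetic ratio of fluorescence range over baseline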
HEK293 MPD ctr 2-1: second check of TRPC6 inhibitor effects in parental HEK293 cells; shares compounds with TRPC6 inhibitor; parental HEK293 membrane potential dye fluorescence; maximal acetylcholine challenge after compound addition; signal change vs control, % at 10 µM; hit rate 31% among 920;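 active means membrane potential signal moving either way by over 3 SD of the maximum-effect control, in both duplicate plates, meaning non-specific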
HEK293 MPD ctr-1: parental HEK293 nonspecific activity of TRPC6 inhibitors. AID 2780. hit rate 60% among 920. shares compounds with TRPC6 inhibitor. membrane potential signal change, % at 10 µM. parental HEK293 membrane potential dye fluorescence;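 active means membrane potential signal shifting up or down by more than 3 SD of buffer-only wells, on both duplicate plates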
HEK293 MPD ctr-2: parental HEK293 nonspecific activity of TRPC6 modulators. membrane potential dye fluorescence. hit rate 51% among 2,400. membrane potential signal change, % at 10 µM. shares compounds with TRPC6 inhibitor;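 active means membrane potential signal moves up or down beyond 5 SD from buffer-only wells, on both duplicate plates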
HEK293 MPD ctr 2-2: second check of TRPC6 modulator effects in parental HEK293 cells; shares compounds with TRPC6 inhibitor; membrane potential dye fluorescence; after compound, maximal acetylcholine stimulation; inhibition, % at 10 µM; hit rate 14% among 2,400;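 active means membrane potential signal drops by more than 5 SD from the mean control signal, in both duplicate plates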;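 further: plate controls were acetylcholine ECmax control wells for no effect and buffer only wells for full effect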
TRPC4 ctr mod: mouse TRPC4 off-target activity of TRPC6 modulators; HEK293 TRPC4/mu-opioid, membrane potential fluorescence; hit rate 69% among 2,400; AID 488927; shares compounds with TRPC6 inhibitor; percent change from control (negative = decrease, positive = increase), % at 10 µM;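 active means membrane potential signal moved up or down beyond 5 SD of buffer control wells, in both duplicate plates, actives on both sides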;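 further: plate controls were assay buffer wells for no effect and DAMGO maximal-effect wells for full effect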
TRPC4/MOR inh 2: mouse TRPC4 off-target activity of TRPC6 modulators, second screen. HEK293 TRPC4/mu-opioid, membrane potential dye fluorescence; stimulated with maximal-effect DAMGO. hit rate 55% among 2,400. inhibition, % at 10 µM. shares compounds with TRPC6 inhibitor. AID 488928;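 active means drop in membrane potential signal beyond 5 SD of the control wells in both duplicate plates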;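 further: TRPC4 counter screen for TRPC6 hits run under conditions tuned for TRPC6 not TRPC4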
TRPC6 inh conf: confirmation of mouse TRPC6 inhibitors; shares compounds with TRPC6 inhibitor; HEK293-TRPC6, membrane potential dye, ACh-evoked depolarization; inhibition, % at 10 µM; hit rate 43% among 3,300; AID 488960;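 active means fluorescence ratio falls more than 5 SD below the full-stimulation control mean, in both duplicate runs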;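 further: integrated fluorescence ratio of peak minus minimum over baseline after agonist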
TRPC6 act confirm: confirmation of mouse TRPC6 activators | shares compounds with TRPC6 inhibitor | HEK293-TRPC6 membrane potential dye fluorescence, FDSS | activation, % at 10 µM | hit rate 11% among 2,800 | AID 488961;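 active means ratio signal rise beyond 5 SD above unstimulated control wells' mean, seen in both duplicate runs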;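 further: plate controls were buffer EC0 wells for no effect and acetylcholine ECmax response for full effect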
* marks the source's active call; other numbers are inactive results; i = inactive; · = no result given; + = active, no number.

SMILES	TRPC6 inhibitor	TRPC6 activator	TRPC4 agonist	Kir21 block	TRPC4 potent	TRPC4 inh	HEK293 MPD ctr-2	HEK293 MPD ctr 2-2	TRPC4 ctr mod	TRPC4/MOR inh 2	TRPC6 inh conf	TRPC6 act confirm	others
COc1ccc(C(=O)COC(=O)Cc2n[nH]c(=O)c3ccccc23)c(OC)c1	i	i	i	0.38	i	i	·	·	·	·	·	·
O=C(CN1CCN(Cc2ccccc2)CC1)Nc1cccc(S(=O)(=O)N2CCCCCC2)c1	i	i	i	0.18	i	i	·	·	·	·	·	·
O=C(NC(Cc1c[nH]c2ccccc12)C(=O)OCC(=O)c1cccc2ccccc12)c1cccs1 (stereo not drawn)	i	i	i	-0.05	i	i	·	·	·	·	·	·
Cc1ccc(C(=O)OCCc2sc[n+](Cc3ccccc3)c2C)cc1	-9.4*	i	i	0.89	i	i	·	·	·	·	80%*	i	TRPC4 spec 2=i;TRPC4 spec=-12%*;HEK293 MPD ctr 2-1=31%*;HEK293 MPD ctr-1=-170%*
COc1cc(C(=O)OCC(=O)Nc2c(F)c(F)c(F)c(F)c2F)cc(OC)c1OC	-5.4*	i	i	-1.2	i	i	i	i	i	i	i	i
O=[N+]([O-])c1cccc(OCCCN2CCC(Cc3ccccc3)CC2)c1	-7.1*	i	i	-1.6	i	i	·	·	·	·	88%*	i	TRPC4 spec 2=16%*;TRPC4 spec=-12%*;HEK293 MPD ctr 2-1=i;HEK293 MPD ctr-1=-224%*
O=C(CCNC(=O)c1ccccc1Cl)Nc1ccccc1N1CCCC1	i	i	i	-0.03	i	i	·	·	·	·	·	·
CCN(CC)CCSc1nnc2c3ccccc3n(CCc3ccccc3)c2n1	-7.5*	i	i	-1.2	i	i	·	·	·	·	i	i	TRPC4 spec 2=18%*;TRPC4 spec=0.5%*;HEK293 MPD ctr 2-1=i;HEK293 MPD ctr-1=-198%*
Cc1cccc(NS(=O)(=O)c2ccc(Oc3ccccc3)cc2)n1	-6.3*	i	i	-2.2	i	i	i	i	8.5%*	i	i	i
CCCn1c2ccccc2c2cnn(CC(=O)NCCCN3CCN(c4ccccc4)CC3)c(=O)c21	-5.3*	i	i	-4.6*	i	i	134%*	i	8.0%*	74%*	i	·
O=c1c(O)c(-c2cccs2)oc2ccc(Cl)cc12	i	76*	i	-7.4	i	i	+	i	326%*	82%*	i	334%*
